PubChem BioAssay
Activity calls are given as the source filed them.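 How the source made its calls, unless noted: active means viability at or below 10% of carrier control in both of two separate runs; inconclusive means viability at or below 10% in only one of the two runs; inactive means the rest.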

Assays:
[1] = Her2 expression decrease, cell viability multiplex – SKBR3 breast tumor cells, AlphaScreen, ATP viability, primary screen (AID 461;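 active means Her2 level under about 52% in both replicate screens, with viability over 70% of control, limit read from the data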;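 on Her2 level: lower value means less Her2 protein in the cells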;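 on viability: percent of carrier control wells set as 100% viability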); conditions: SKBR3 Her2 protein level, 18-24 h, measured here: SKBR3 viability, ATP luminescence, at 10 µM
[2] = target: Receptor tyrosine-protein kinase erbB-2 (Homo sapiens) (UniProt P04626); assay: as above; conditions: 18-24 h, at 10 µM, stronger effect = lower value
[3] = reduced viability of SK-BR-3 breast cancer cells – cell-based, 24 h, human, pilot screen (AID 572); conditions: SK-BR-3 viability, CellTiter-Glo luminescence, at 10 µM, stronger effect = lower value;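 further: compound exposure lasted between 18 and 24 h rather than exactly 24 h; 100% = carrier-treated control wells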
[4] = HUVEC growth inhibition – cell-based, human, primary screen (AID 575;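 active means viability at or below 30% in both replicate assays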;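 further: 100% = median of untreated cell wells with 0.1% DMSO on each plate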); conditions: HUVEC proliferation, CellTiter-Glo luminescence, 72 h; at 10 µM; stronger effect = lower value
Summary of the method: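 Material: primary human umbilical vein endothelial cells / Schedule: 72 h exposure, 37 °C, 5% CO2, 30 min RT equilibration / Signal: ATP-based CellTiter-Glo luminescent read / Read-out basis: percent of median DMSO-control luminescence / Control set: 32 DMSO-only cell-control wells (high), 32 MePR drug-control wells (low) per plate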

[5] = H69AR cell proliferation blockers – human, duplicate replicates, primary screen (AID 580;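 active means viability at or under a set limit in both replicates, limit being median viability minus 3 SD, cut at about 48% in these data, passing the limit was not always enough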;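 further: 100% = mean luminescence of untreated wells and 0% = no signal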); conditions: H69AR lung tumor cells viability, ATP luminescence, 72 h; at 10 µM; stronger effect = lower value
[6] = MRP1 drug-resistance reversers in H69AR cells – cell-based, doxorubicin co-treatment, pilot screen (AID 601;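 active means viability loss from added drug above about 55%, and viability with drug at most 40%, in both replicates, limit read from the data, passing the limit was not always enough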); conditions: CellTiter-Glo, 72 h, at 10 µM; for differential viability (reversal): stronger effect = higher value
[7] = yeast transport mutant growth inhibition pilot in 384-well plates, post-Golgi transport modulator project (AID 636; in the data active means inhibition above about 31%); conditions: absorbance 615 nm, about 18 h, stronger effect = higher value
[8] = growth suppression of yeast trafficking mutant, preliminary HTS, modulators of trafficking downstream of Golgi apparatus project, 1536-format plate, OD 615 nm (AID 637; in the data active means inhibition above about 30%); conditions: yeast transport mutant growth, absorbance 615 nm, 18 h; stronger effect = higher value
[9] = H69AR cells + 2 uM doxorubicin, measured here: viability with 2 uM doxorubicin, stronger effect = lower value
[10] = H69AR cells, compound alone cytotoxicity

Chain of Receptor tyrosine-protein kinase erbB-2 (Homo sapiens) (P04626 whole entry, looked up): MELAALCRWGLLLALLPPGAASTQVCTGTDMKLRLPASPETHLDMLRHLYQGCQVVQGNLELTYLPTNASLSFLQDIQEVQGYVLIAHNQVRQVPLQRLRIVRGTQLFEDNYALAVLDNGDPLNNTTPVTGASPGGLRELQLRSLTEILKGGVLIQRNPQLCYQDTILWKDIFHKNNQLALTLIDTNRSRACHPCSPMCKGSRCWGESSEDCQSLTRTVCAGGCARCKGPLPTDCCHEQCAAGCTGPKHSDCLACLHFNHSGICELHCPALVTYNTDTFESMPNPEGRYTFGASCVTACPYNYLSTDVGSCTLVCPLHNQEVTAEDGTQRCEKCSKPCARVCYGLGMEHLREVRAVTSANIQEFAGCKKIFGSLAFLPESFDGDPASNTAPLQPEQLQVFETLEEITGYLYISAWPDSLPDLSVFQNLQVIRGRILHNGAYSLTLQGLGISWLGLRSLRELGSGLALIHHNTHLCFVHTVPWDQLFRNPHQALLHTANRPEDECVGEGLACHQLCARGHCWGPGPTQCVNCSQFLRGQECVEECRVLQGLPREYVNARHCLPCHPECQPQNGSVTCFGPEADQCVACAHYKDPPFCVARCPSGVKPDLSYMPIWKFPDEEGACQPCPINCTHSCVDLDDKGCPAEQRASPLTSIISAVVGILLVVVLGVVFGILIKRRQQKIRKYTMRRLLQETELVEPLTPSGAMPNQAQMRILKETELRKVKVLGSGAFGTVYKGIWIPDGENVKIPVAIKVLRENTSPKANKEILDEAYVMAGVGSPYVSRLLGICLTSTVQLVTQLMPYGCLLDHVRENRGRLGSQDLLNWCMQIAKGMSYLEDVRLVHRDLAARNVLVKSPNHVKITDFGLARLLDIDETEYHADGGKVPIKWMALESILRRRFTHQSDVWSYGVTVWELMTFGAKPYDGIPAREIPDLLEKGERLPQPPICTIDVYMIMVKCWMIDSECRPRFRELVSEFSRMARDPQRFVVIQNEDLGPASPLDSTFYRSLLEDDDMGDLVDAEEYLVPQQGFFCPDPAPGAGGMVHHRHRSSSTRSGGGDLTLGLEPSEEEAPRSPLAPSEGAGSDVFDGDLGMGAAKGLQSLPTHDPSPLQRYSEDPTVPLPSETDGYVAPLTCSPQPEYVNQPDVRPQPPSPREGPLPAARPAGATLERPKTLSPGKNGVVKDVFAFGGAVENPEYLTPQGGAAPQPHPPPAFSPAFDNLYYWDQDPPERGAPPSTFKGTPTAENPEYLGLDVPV

Compound	viability [1] [%]	Her2 level [2]	viability [3]	viability [4]	viability [5]	differential viability (reversal) ([6]; H69AR cells + 2 uM doxorubicin)	viability [6, 9] [%]	viability [6, 10] [%]	inhibition [7]	inhibition [8]
CCOC(=O)C1=C(C)NC(C)=C(C(=O)OCC)C1C(=O)OC1CCOC1=O (stereo not given)	104	85% (inactive)	104% (inactive)	87.5% (inactive)	93.8% (inactive)	2.32% (inactive)	91.4	93.8	-5.27% (inactive)	0.95% (inactive)
CC(=O)Nc1ccc(OC(=O)c2cccnc2)cc1	111	116% (inactive)	111% (inactive)	116% (inactive)	99.9% (inactive)	15.1% (inactive)	84.9	99.9	-7.57% (inactive)	-3.17% (inactive)
Cc1ccc(S(=O)(=O)CCc2nnc(NC(=O)c3cnccn3)s2)cc1	97.5	87% (inactive)	97.5% (inactive)	116% (inactive)	99.6% (inactive)	1.94% (inactive)	97.6	99.6	-4.13% (inactive)	3.93% (inactive)
Cc1nn(-c2ccccc2)c2c1C(c1c(C)[nH]c(C#N)c1C)C(C#N)=C(N)O2 (stereo not given)	88	86.5% (inactive)	88% (inactive)	85.5% (inactive)	92.7% (inactive)	-13.2% (inactive)	106	92.7	-4.13% (inactive)	-5.25% (inactive)
O=C1c2ccccc2C(=O)N1Cc1nc2ccccc2c(=O)n1CCN1CCOCC1	97.5	81.5% (inactive)	97.5% (inactive)	111% (inactive)	88.8% (inactive)	-3.33% (inactive)	92.2	88.8	-1.18% (inactive)	-4% (inactive)
Cc1nc2ccccc2cc1O	133	104% (inactive)	133% (inactive)	85.9% (inactive)	92% (inactive)	-16.9% (inactive)	109	92	-6.05% (inactive)	13.1% (inactive)
c1ccc2c(Cn3ccnc3)c[nH]c2c1	109	114% (inactive)	109% (inactive)	85.3% (inactive)	86% (inactive)	-5.34% (inactive)	91.4	86	-5.19% (inactive)	-2.62% (inactive)
Cc1csc2nc(CSc3ccc(Cl)cc3)cn12	97.5	78% (inactive)	97.5% (inactive)	80.9% (inactive)	88.2% (inactive)	15.9% (inactive)	72.3	88.2	-5.87% (inactive)	3.77% (inactive)
CCn1nnnc1SCC(=O)Nc1nnc(C(C)C)s1	88.5	84.5% (inactive)	88.5% (inactive)	103% (inactive)	92.2% (inactive)	2.35% (inactive)	89.8	92.2	-4.4% (inactive)	3.11% (inactive)
Cc1cccc(-c2cc3nc4c(c(N5CCOCC5)n3n2)CCCC4)c1	93	70% (inactive)	93% (inactive)	71.7% (inactive)	76% (inactive)	-2.37% (inactive)	78.4	76	-6.76% (inactive)	2.95% (inactive)
COC(=O)CSc1nc(C)c(C(C)=O)cc1C#N	92	90.5% (inactive)	92% (inactive)	111% (inactive)	90.1% (inactive)	9.68% (inactive)	80.4	90.1	-0.93% (inactive)	-0.65% (inactive)
CCC(=O)N1CCc2cc(Br)cc(S(=O)(=O)N3CCCCCC3)c21	88.5	87% (inactive)	88.5% (inactive)	97.2% (inactive)	95.5% (inactive)	2.03% (inactive)	93.4	95.5	-3.03% (inactive)	4.91% (inactive)
CCOC(=O)C1CCN(c2c(Nc3ccc4c(c3)OCCO4)c(=O)c2=O)CC1	82.5	100% (inactive)	82.5% (inactive)	88% (inactive)	88.4% (inactive)	-0.805% (inactive)	89.2	88.4	1.03% (inactive)	3.17% (inactive)
COc1cc(NC(=O)c2cc(CC(C)C)on2)c(OC)cc1Cl	92	102% (inactive)	92% (inactive)	105% (inactive)	88.9% (inactive)	-3.37% (inactive)	92.2	88.9	1.15% (inactive)	-5.33% (inactive)
CCC1(C)Cc2c(C#N)c(N)n(N)c(=S)c2CO1 (stereo not given)	102	97.5% (inactive)	102% (inactive)	85.1% (inactive)	81.7% (inactive)	-7.55% (inactive)	89.3	81.7	0.91% (inactive)	-2.13% (inactive)
COc1cc2c(cc1NC(=O)COC(=O)Cn1cnc3ccccc31)oc1ccccc12	92	89% (inactive)	92% (inactive)	64.4% (inactive)	80.8% (inactive)	-16.1% (inactive)	96.9	80.8	-1.87% (inactive)	-3.23% (inactive)
